A selection: hits, their analogues and other compounds. The true share with any hit is near 2.9%.
GSIS activator – primary screen for activators of insulin secretion dependent on glucose, INS-1E cells, GLuc reporter luminescence. activation, % at 16.6 µM. AID 743287. INS-1E GLuc reporter insulin secretion, 2-3 h. actives 0.61% (n = 370,000);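 active means lowest replicate activation of at least 40%, so every replicate reaches that level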;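 further: 0% = median of neutral control wells and 100% = median of IBMX positive control wells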
PAX8 inh HTS – PAX8 transcriptional activity inhibition; RMG-I TPO-luciferase reporter, SteadyGlo, 24 h; inhibition, % at 12.6 µM; actives 1.2% (n = 360,000); AID 652154;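 active means mean replicate inhibition at least 60% with every replicate also reaching 60%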;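 further: luciferase light reporting Pax8 driven TPO promoter activity; plate controls were median of neutral control wells for no effect and mitoxantrone controls for full effect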
CDK5 p35 inh – blocks human CDK5/p35 kinase activity; Q00535+Q15078; Recombinant CDK5/p35, ADP-Glo luminescence, 60 min; inhibition, % at 10 µM; actives 0.01% (n = 330,000); AID 488839;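 active means highest replicate inhibition of at least 50% and at least 75% of replicates reaching 50%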;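 further: plate controls were DMSO neutral control for no effect and GW8510 at 10 µM for full effect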
Target sequence (Q00535 whole entry, looked up): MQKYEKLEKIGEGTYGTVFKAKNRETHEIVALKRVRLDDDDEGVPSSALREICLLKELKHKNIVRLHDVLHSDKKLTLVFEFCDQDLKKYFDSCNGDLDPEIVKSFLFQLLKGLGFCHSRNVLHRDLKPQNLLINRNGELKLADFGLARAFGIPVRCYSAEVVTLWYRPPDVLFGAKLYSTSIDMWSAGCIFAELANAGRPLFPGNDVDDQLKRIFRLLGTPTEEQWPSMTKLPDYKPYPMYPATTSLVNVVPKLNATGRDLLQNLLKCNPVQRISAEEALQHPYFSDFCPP
Target sequence (Q15078 whole entry, looked up): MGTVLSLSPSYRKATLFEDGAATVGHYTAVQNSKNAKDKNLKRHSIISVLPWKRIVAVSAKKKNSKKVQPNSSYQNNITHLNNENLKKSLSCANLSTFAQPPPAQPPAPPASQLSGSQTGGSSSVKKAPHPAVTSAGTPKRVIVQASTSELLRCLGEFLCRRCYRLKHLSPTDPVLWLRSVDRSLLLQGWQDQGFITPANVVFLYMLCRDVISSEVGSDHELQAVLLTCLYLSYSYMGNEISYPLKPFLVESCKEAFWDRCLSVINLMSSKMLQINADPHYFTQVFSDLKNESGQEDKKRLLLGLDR
dFosB act – mouse delta FosB homodimer activation; P13346; purified delta FosB, TAMRA-CDK5 oligo fluorescence polarization; percent of positive-control signal above neutral wells; activation, % at 25 µM; actives 0.99% (n = 340,000); AID 493131;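 active means mean activation above about 17%, with every replicate also reaching it, limit read from the data, passing the limit was not always enough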
Cneo AK release – Cryptococcus neoformans lysis via adenylate kinase release | C. neoformans lysis, adenylate kinase release luminescence, 4 h; normalised: neutral wells 0, clomiphene wells 100 | lysis activity, % at 15 µM | actives 0.2% (n = 360,000);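 active means mean lysis activity across replicates of at least 80%, whatever share of replicates individually reach that level; inactive means mean lysis activity below 80%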
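Material – log-phase Cryptococcus neoformans yeast cells · Input – 5 × 10^6 yeast cells/mL · Medium – fresh YPD growth medium · Doses – single compound concentration per well · Timing – static 4 h at 37 °C with compound, 1 h detection · Detection – adenylate kinase release luminescence · Read-out – signal increase indicating cell lysis · Control set – Clomiphene as positive lysis control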
HIV Env fusion – HIV envelope-mediated fusion inhibition. HeLa-JRFL Env/CEM21 cell fusion, luciferase. inhibition, % at 12.3 µM. actives 1.1% (n = 360,000);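 active means mean replicate inhibition score of at least 50 and every replicate individually at or above 50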;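 further: 0% = plate neutral controls and 100% = maraviroc near 300 nM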
* = called active by the depositor; ? = inconclusive; . = no result shown; [ ] = remark or other dose.

SMILES | GSIS activator | PAX8 inh HTS | CDK5 p35 inh | dFosB act | Cneo AK release | HIV Env fusion
CNC[C@@H]1Oc2ncc(C#Cc3ccc(OC)c(OC)c3)cc2C(=O)N([C@H](C)CO)C[C@@H]1C | 0.9 | . | . | . | 17.8 | 4.6[16.7 µM]
CCS(=O)(=O)N1CCC(c2nc(-c3ccc(C(F)(F)F)cc3)no2)CC1 | . | . | -7.2 | -1.5 | 1.9 | 55.6*
CCCCc1c(-c2ccccc2OC)ncn1Cc1ccc(OC)cc1 | -26.7 | -3.0 | . | . | . | 61.2*
C[C@@H]1CCCCO[C@@H](CN(C)CC2CCCCC2)[C@H](C)CN([C@H](C)CO)C(=O)c2cc(NC(=O)Nc3ccc(F)cc3)ccc2O1 | -21.9 | -3.3 | . | . | 50.4 | 75.1*[16.7 µM]
Cc1ccc(S(=O)(=O)N2CCCCC2CCNC(=O)C(=O)NCc2ccncc2)cc1 (stereo not given) | -1.2 | 76.4* | -0.4 | 4.2 | . | 2.4
N#CCCn1cc(/C=N/O)c(-c2ccccc2)n1 | 5.9 | . | 4.0 | 5.4 | -0.1 | .
CC(NCC(O)COc1ccc(Br)cc1)c1ccccc1 (stereo not given) | -10.3 | -6.6 | -2.0 | -4.0 | 11.3 | 18.6
Cc1oc(-c2ccccc2F)nc1CS(=O)(=O)CC(=O)N1CCN(c2ccccc2)CC1 | . | 30.1 | -0.3 | -13.4 | -2.0 | 60.1*
CCOc1ccc(N(CC)C(=O)CCNC(=O)Cn2ccc3ccccc3c2=O)cc1 | . | . | -0.3 | -3.2 | 14.3 | -51.5
C[C@H]1CCCCO[C@H](CN(C)S(=O)(=O)c2ccc(F)cc2)[C@@H](C)CN([C@@H](C)CO)C(=O)c2cc(NS(=O)(=O)c3ccc(F)cc3)ccc2O1 | -9.1 | 14.5 | . | . | 1.6 | -39.9[16.7 µM]
Nc1ccc2nc(-c3cccc(-c4nc5ccc(N)cc5[nH]4)c3)[nH]c2c1 | 5.1 | -4.0 | -4.7 | ? | . | -7.1
Cc1cccc(NC(=O)Cn2c(O)c(N=NC(N)=S)c3ccccc32)c1 | -18.5 | 8.5 | -4.6 | 40.5* | -0.4 | 2.9
O=C1C(=C(I)I)c2ccccc2-c2ccccc21 | -46.0 | 127.7* | 1.4 | -14.9 | . | 42.6
CC[C@@H](C)[C@@H]1CN([C@@H](C)CN2CCC[C@H]2CN2C(N)=NC[C@@H]2Cc2ccccc2)C(=N)N1CCCC1CCCC1 | -17.1 | 42.6 | 3.0 | 9.0 | 2.6 | -5.2
COc1ccc(CNC(=O)CSc2nc(-c3ccccc3)cc(-c3cccs3)c2C#N)cc1 | . | . | -1.9 | ? | 0.2 | ?
C[C@H](CO)N1C[C@H](C)[C@H](CN(C)Cc2ccc(-c3ccccc3)cc2)Oc2c(NC(=O)c3ccncc3)cccc2C1=O | -10.2 | -1.2 | . | . | 111.4* | .
O=C(C[C@@H]1C[C@H]2c3cc(NS(=O)(=O)c4ccc(F)cc4)ccc3O[C@H]2[C@H](CO)O1)NCc1ccc(Cl)cc1 | -36.2 | 77.9* | . | . | 4.3 | -83.1[16.7 µM]
O=C(C[C@@H]1CC[C@@H]2[C@H](COC[C@@H](O)CN2C(=O)Nc2ccc(Cl)c(Cl)c2)O1)NCc1ccc(Cl)c(Cl)c1 | -5.8 | 73.8* | . | . | -2.4 | .
CCCNC(=O)[C@@H]1c2ccccc2C(=O)N(CC23CC4CC(CC(C4)C2)C3)[C@H]1c1ccc(CO)cc1 | . | -2.6 | . | . | 1.3 | 27.9[16.7 µM]
COc1ccc2c3c([nH]c2c1)[C@H](CO)N(C(=O)Nc1ccccc1F)CC31CN(C(=O)c2ccccc2F)C1 | -19.5 | . | . | . | . | .
O=C(Cc1ccccc1)N/N=C/c1cc(Br)cc(Br)c1O | 9.1 | 24.8 | 2.6 | 38.9* | 1.4 | 9.4
CO[C@@H]1CN(C)C(=O)c2cc(NC(C)=O)ccc2OC[C@@H](C)N(CC2CCCCC2)C[C@@H]1C | 8.9 | -7.8 | . | . | -0.7 | -17.1[16.7 µM]
O=S(=O)(Nc1cccc2cccnc12)c1ccccc1 | 3.8 | 105.4* | -0.9 | 3.7 | 0.3 | 2.2
O=C(Nc1ccc(F)cc1)N1CC(=O)N2[C@@H](CO)[C@@H](c3ccc(-c4ccc(F)cc4)cc3)[C@@H]2C1 | -27.1 | 0.4 | . | . | . | .
CNC[C@H]1Oc2ccc(NC(=O)CCN3CCOCC3)cc2CC(=O)N([C@@H](C)CO)C[C@H]1C | 0.7 | 8.8 | . | . | -3.4 | -4.8[16.7 µM]
SMILES | GSIS activator | PAX8 inh HTS | CDK5 p35 inh | dFosB act | Cneo AK release | HIV Env fusion
O=C(O)CCCC(=O)N1CCN(c2nc(-c3ccccc3)c3ccccc3n2)CC1 | 61.3* | -13.4 | -0.2 | 1.4 | 1.6 | -0.7
C[C@@H]1CN([C@@H](C)CO)C(=O)c2cc(C#Cc3ccccc3F)cnc2O[C@@H]1CN(C)S(=O)(=O)c1ccccc1F | 2.0 | . | . | . | 0.1 | 56.2*[16.7 µM]
S=C(Nc1ccccc1)Nc1ccc(OCc2ccc(Cl)cc2Cl)cc1 | . | . | 0.7 | -8.2 | 4.8 | 103.4*
CC1CCC(C(C)C)C(OCC(O)CNC(C)c2ccccc2)C1 (stereo not given) | 199.4* | 49.1 | -0.8 | 3.2 | . | 43.7
C[C@H]1CN([C@@H](C)CO)C(=O)Cc2cc(N(C)C)ccc2O[C@H]1CN(C)CC1CC1 | 11.0 | -3.5 | . | . | -3.1 | 58.7*[16.7 µM]
Cn1c(-c2ccc(Cl)cc2)ccc(C#N)c1=O | . | . | -3.0 | 4.0 | . | 75.2*
CC1=C(C(=O)OCCOc2ccccc2)C(c2coc3ccccc3c2=O)C2=C(CCCC2=O)N1 (stereo not given) | -40.7 | 16.9 | 3.4 | -13.1 | . | 56.8*
C[C@@H]1CCCCO[C@H](CN(C)S(=O)(=O)c2ccc(F)cc2)[C@H](C)CN([C@@H](C)CO)C(=O)c2cc(NS(=O)(=O)c3ccc(Cl)cc3)ccc2O1 | -15.6 | 81.0* | . | . | -4.3 | 28.1[16.7 µM]
O=S(=O)(N[C@H]1CC[C@H](CCn2cc(-c3cccnc3)nn2)O[C@@H]1CO)c1ccccc1 | 6.3 | -8.3 | . | . | 0.4 | 9.1[16.7 µM]
CCCC(=O)OCCNc1cc(Sc2nccn2C)c2nonc2c1[N+](=O)[O-] | 162.1* | -12.0 | 0.0 | -2.9 | . | -179.1
N#C[C@H]1[C@H](c2ccc(C#Cc3ccccc3F)cc2)[C@@H](CO)N1C(=O)c1cccnc1 | -7.0 | 20.0 | . | . | 14.2 | .
